{"source": "ChEMBL document CHEMBL4196194", "about": "“De Novo Design of α-Helical Lipopeptides Targeting Viral Fusion Proteins: A Promising Strategy for Relatively Broad-Spectrum Antiviral Drug Discovery” (J Med Chem, 2018)", "key": {"Influenza A virus [1]": {"system": "Influenza A virus", "assay": "Antiviral activity against Influenza A virus (A/Puerto Rico/8/1934(H1N1)) infected in HEK293T cells assessed as inhibition of viral replicon activity incubated for 30 hrs by dual-Glo luciferase assay", "format": "functional, organism-based", "details": "HEK-293T", "method_in_brief": "(§1)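 HEK293T cells (2.5 × 10^4/well) transfected with plasmids for NP, PB1, PB2, PA plus p0LN-S-Luc firefly and pRL-SV40 Renilla reporters; serially diluted compound added 6 h post-transfection, luciferase read after 30 h by Dual-Glo. Activity = firefly/Renilla ratio; % inhibition normalized to positive and negative controls, curve-fitted; three independent measurements.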"}, "Influenza A virus [2]": {"system": "Influenza A virus", "assay": "Antiviral activity against influenza A virus Hong Kong/8/1968(H3N2) infected in HEK293T cells assessed as inhibition of viral replicon activity incubated for 30 hrs by dual-Glo luciferase assay", "format": "functional, organism-based", "details": "HEK-293T", "method_in_brief": "as §1"}, "[3]": {"assay": "Cytotoxicity in MDCK cells assessed as reduction in cell viability incubated for 72 hrs by cell-titer-Glo cell viability assay", "format": "cell-based, Canis lupus familiaris", "details": "dog"}, "Influenza A virus [4]": {"system": "Influenza A virus", "assay": "Antiviral activity against influenza A virus assessed as inhibition of viral replicon activity up to 100 uM incubated for 30 hrs by firefly luciferase reporter gene assay", "format": "functional, organism-based", "method_in_brief": "as §1"}, "Influenza A virus [5]": {"system": "Influenza A virus", "assay": "Antiviral activity against influenza A virus assessed as inhibition of viral replicon activity incubated for 30 hrs by firefly luciferase reporter gene assay", "format": "functional, organism-based", "method_in_brief": "as §1"}, "Influenza A virus [6]": {"system": "Influenza A virus", "assay": "Inhibition of influenza A virus infected in MDCK cells assessed as inhibition of viral load treated with compound at 0 to 10 hrs post-infection by RT-qPCR method based time of addition assay", "format": "functional", "method_in_brief": "(§2)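 MDCK cells (2.0 × 10^5/well) washed with PBS, virus adsorbed (MOI 0.05) 60 min at 4 °C, washed, then compound present only during 0–10, 0–2, 2–5, 5–8 or 8–10 h postinfection; cultured in fresh medium to 10 h, total RNA extracted, viral load by absolute one-step RT-qPCR; triplicate, versus PBS control.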"}, "Influenza A virus [7]": {"system": "Influenza A virus", "assay": "Inhibition of influenza A virus infected in MDCK cells assessed as inhibition of viral load treated with compound at 0 to 2 hrs post-infection by RT-qPCR method based time of addition assay", "format": "functional", "method_in_brief": "as §2"}, "Influenza A virus [8]": {"system": "Influenza A virus", "assay": "Inhibition of influenza A virus infected in MDCK cells assessed as inhibition of viral load treated with compound at 2 to 5 hrs post-infection by RT-qPCR method based time of addition assay", "format": "functional, organism-based", "method_in_brief": "as §2"}, "Influenza A virus [9]": {"system": "Influenza A virus", "assay": "Inhibition of influenza A virus infected in MDCK cells assessed as inhibition of viral load treated with compound at 5 to 8 hrs post-infection by RT-qPCR method based time of addition assay", "format": "functional, organism-based", "method_in_brief": "as §2"}, "Influenza A virus [10]": {"system": "Influenza A virus", "details": "A/Puerto Rico/8/1934(H1N1), 0.1 to 1000 uM"}, "Influenza A virus [11]": {"system": "Influenza A virus", "details": "Hong Kong/8/1968(H3N2), 0.1 to 1000 uM"}, "[12]": {"assay": "Inhibition of MERS-CoV spike protein-mediated cell-cell fusion in 293T/MERS/EGPF cells assessed as reduction in cell fusion incubated for 4 hrs by inverted fluorescence microscopy", "format": "cell-based, Middle East respiratory syndrome-related coronavirus", "method_in_brief": "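Huh-7 cells expressing DPP4 plated 5 × 10^4/well, 5 h at 37 °C; serially diluted peptide added, then 293T cells carrying MERS-CoV S and EGFP (or EGFP-only control cells), 1 × 10^4/well. After 4 h coculture at 37 °C, fused and unfused effector cells counted by fluorescence microscopy.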"}, "[13]": {"assay": "Cytotoxicity in human HuH7 cells assessed as reduction in cell viability incubated for 48 hrs by CCK8 assay", "format": "cell-based, Huh-7", "method_in_brief": "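Huh-7 cells (1 × 10^5 cells/mL suspension seeded) grown 12 h at 37 °C, 5% CO2, then serially diluted peptide added for 48 h; untreated blank and Triton X-100 controls. CCK-8 added for 2 h, absorbance at 450 nm.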"}, "Lipid bilayer": {"system": "Lipid bilayer", "assay": "Binding affinity to POPC LUV liposome system at 15 uM", "method_in_brief": "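Isothermal titration calorimetry at 25 °C. POPC large unilamellar vesicles (13 mM in the syringe) were titrated into peptide in the cell (15 μM) over 20 injections, 120 s apart, with stirring at 750 rpm. The binding constant was derived from the heat released during peptide–lipid binding.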"}, "Influenza A virus [14]": {"system": "Influenza A virus", "assay": "Antiviral activity against Influenza A virus (A/Puerto Rico/8/1934(H1N1)) infected in HEK293T cells assessed as inhibition of viral replicon activity up to 40 uM incubated for 30 hrs by dual-Glo luciferase assay", "format": "functional, organism-based", "method_in_brief": "as §1"}, "[15]": {"system": "Middle East respiratory syndrome-related coronavirus", "assay": "Antiviral activity against MERS-CoV pseudovirus infected in human HuH7 cells treated with 30 mins pre-treated pseudovirus/compopund mixture and measured after 48 hrs by luciferase reporter assay", "format": "functional, organism-based", "method_in_brief": "(§3)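 Serially diluted peptide premixed with MERS-CoV pseudovirus 30 min at 37 °C, then added to Huh-7 cells; medium replaced at 12 h postinfection and cells cultured a further 48 h at 37 °C before luciferase read-out.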"}, "[16]": {"system": "Middle East respiratory syndrome-related coronavirus", "assay": "Antiviral activity against MERS-CoV pseudovirus infected in human HuH7 cells treated with 30 mins pre-treated pseudovirus/compopund mixture up to 40 uM and measured after 48 hrs by luciferase reporter assay", "format": "functional, organism-based", "method_in_brief": "as §3"}}, "note": "Activity calls are given as the source filed them. No cut-off for these calls is given here. Where a SMILES comes first, the peptide text is derived from it. [ ]: non-standard residue; d: D form. The star is where a group is joined. Palmitoyl = CCCCCCCCCCCCCCCC(=O)*; βAla = NCCC(=O)O", "data": [{"smiles": "CCOC(=O)C1=C[C@@H](OC(CC)CC)[C@H](NC(C)=O)[C@@H](N)C1", "note": "[OSELTAMIVIR]", "values": [{"measurement": "EC50", "setting": "Influenza A virus [1]", "result": 1480, "unit": "nM"}, {"measurement": "EC50", "setting": "Influenza A virus [2]", "result": 10, "unit": "nM"}, {"measurement": "CC50 at 72 h", "setting": "[3]", "result": "> 100", "unit": "µM"}, {"measurement": "inhibition", "setting": "Influenza A virus [4]", "result": "inactive"}]}, {"smiles": "NC(=O)c1nc(F)cnc1O", "values": [{"measurement": "IC50", "setting": "Influenza A virus [5]", "result": 26.2, "unit": "µM"}, {"measurement": "inhibition", "setting": "Influenza A virus [5]", "result": "Dose-dependent effect"}, {"measurement": "inhibition", "setting": "Influenza A virus [6]", "result": "Active"}, {"measurement": "inhibition", "setting": "Influenza A virus [7]", "result": "Active"}, {"measurement": "inhibition", "setting": "Influenza A virus [8]", "result": "Active"}, {"measurement": "inhibition", "setting": "Influenza A virus [9]", "result": "Active"}, {"measurement": "inhibition", "setting": "Influenza A virus [10]", "result": "inactive"}, {"measurement": "inhibition", "setting": "Influenza A virus [11]", "result": "inactive"}]}, {"smiles": "CCCCCCCCCCCCCCCC(=O)NCCCC[C@H](NC(=O)CCNC(=O)[C@H](CCCCN)NC(=O)[C@H](CCCCN)NC(=O)[C@H](CO)NC(=O)[C@H](Cc1ccccc1)NC(=O)[C@H](CCC(=O)O)NC(=O)[C@H](CCC(=O)O)NC(=O)[C@H](Cc1ccccc1)NC(=O)[C@H](CCCCN)NC(=O)[C@H](CCCCN)NC(=O)[C@H](CO)NC(=O)[C@H](Cc1ccccc1)NC(=O)[C@H](CCC(=O)O)NC(=O)[C@H](CCC(=O)O)NC(=O)[C@H](Cc1ccccc1)NC(=O)[C@H](CCCCN)NC(=O)[C@H](CCCCN)NC(=O)[C@H](CO)NC(=O)[C@H](Cc1ccccc1)NC(=O)[C@H](CCC(=O)O)NC(=O)[C@H](CCC(=O)O)NC(=O)[C@H](Cc1ccccc1)NC(=O)[C@H](CCCCN)NC(=O)[C@H](CCCCN)NC(=O)[C@H](CO)NC(=O)[C@H](Cc1ccccc1)NC(=O)[C@H](CCC(=O)O)NC(=O)[C@H](CCC(=O)O)NC(=O)[C@H](Cc1ccccc1)NC(=O)[C@H](CCCCN)NC(=O)[C@H](CCCCN)NC(=O)[C@H](CO)NC(=O)[C@H](Cc1ccccc1)NC(=O)[C@H](CCC(=O)O)NC(=O)[C@H](CCC(=O)O)NC(=O)[C@H](Cc1ccccc1)NC(C)=O)C(N)=O", "note": "(Ac-FEEFSKKFEEFSKKFEEFSKKFEEFSKKFEEFSKK[βAla]K(Palmitoyl)-NH2)", "values": [{"measurement": "EC50", "setting": "[12]", "result": 3.11, "unit": "µM"}, {"measurement": "CC50 at 48 h", "setting": "[13]", "result": "> 100", "unit": "µM"}]}, {"smiles": "CC[C@H](C)[C@H](NC(C)=O)C(=O)N[C@@H](CCC(=O)O)C(=O)N[C@@H](CCC(=O)O)C(=O)N[C@H](C(=O)N[C@@H](CCC(N)=O)C(=O)N[C@@H](CCCCN)C(=O)N[C@@H](CCCCN)C(=O)N[C@H](C(=O)N[C@@H](CCC(=O)O)C(=O)N[C@@H](CCC(=O)O)C(=O)N[C@H](C(=O)N[C@@H](CCC(N)=O)C(=O)N[C@@H](CCCCN)C(=O)N[C@@H](CCCCN)C(=O)N[C@H](C(=O)N[C@@H](CCC(=O)O)C(=O)N[C@@H](CCC(=O)O)C(=O)N[C@H](C(=O)N[C@@H](CCC(N)=O)C(=O)N[C@@H](CCCCN)C(=O)N[C@@H](CCCCN)C(=O)N[C@H](C(=O)N[C@@H](CCC(=O)O)C(=O)N[C@@H](CCC(=O)O)C(=O)N[C@H](C(=O)N[C@@H](CCC(N)=O)C(=O)N[C@@H](CCCCN)C(=O)N[C@@H](CCCCN)C(=O)N[C@H](C(=O)N[C@@H](CCC(=O)O)C(=O)N[C@@H](CCC(=O)O)C(=O)N[C@H](C(=O)N[C@@H](CCC(N)=O)C(=O)N[C@@H](CCCCN)C(=O)N[C@@H](CCCCN)C(=O)NCCC(=O)N[C@@H](CCCCNC(C)=O)C(N)=O)[C@@H](C)CC)[C@@H](C)CC)[C@@H](C)CC)[C@@H](C)CC)[C@@H](C)CC)[C@@H](C)CC)[C@@H](C)CC)[C@@H](C)CC)[C@@H](C)CC", "note": "(Ac-IEEIQKKIEEIQKKIEEIQKKIEEIQKKIEEIQKK[βAla]K(Ac)-NH2)", "values": [{"measurement": "Activity", "setting": "Lipid bilayer", "result": "inactive"}, {"measurement": "inhibition", "setting": "Influenza A virus [14]", "result": "inactive"}, {"measurement": "Activity", "setting": "[15]", "result": "inactive"}, {"measurement": "Activity", "setting": "[16]", "result": "inactive"}]}]}
